Experimental data: ChEMBL document CHEMBL2086326, “Biological activity evaluation and structure-activity relationships analysis of ferulic acid and caffeic acid derivatives for anticancer” (Bioorg Med Chem Lett, 2012)

Legend:
Type in all cases: functional, cell-based
NCI-H460 = assay: Cytotoxicity against human H460 cells after 72 hrs by alamar blue assay; conditions: NCI-H460, 72 h
In short: (§1)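 Cells seeded at 800–1000 per well (20–25 cells/µL) and left overnight to attach. Compounds were diluted serially from 10 mM DMSO stocks and tested at 8 final concentrations, 50 to 0.39 µM, in triplicate for 72 h. Vehicle control was 0.5% DMSO. Alamar blue was added to 10% final and fluorescence read after 4 h (ex 530, em 560 nm). Viability was expressed as percent of vehicle, and IC50 taken as 50% kill versus control.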

[1] = Cytotoxicity against human M4E cells after 72 hrs by alamar blue assay; in short: as §1
M14 = assay: Cytotoxicity against human M14 cells after 72 hrs by alamar blue assay; conditions: M14, 72 h; in short: as §1
NCI-H157 = assay: Cytotoxicity against human NCI-H157 cells after 72 hrs by alamar blue assay; conditions: NCI-H157, 72 h; in short: as §1
Calu-1 = assay: Cytotoxicity against human Calu1 cells after 72 hrs by alamar blue assay; conditions: Calu-1, 72 h; in short: as §1
A549 = assay: Cytotoxicity against human A549 cells after 72 hrs by alamar blue assay; conditions: A549, 72 h; in short: as §1
NCI-H1792 = assay: Cytotoxicity against human NCI-H1792 cells after 72 hrs by alamar blue assay; conditions: NCI-H1792, 72 h; in short: as §1
[2] = Cytotoxicity against human 292G cells after 72 hrs by alamar blue assay; in short: as §1
HOP-62 = assay: Cytotoxicity against human HOP62 cells after 72 hrs by alamar blue assay; conditions: HOP-62, 72 h; in short: as §1
HeLa = assay: Cytotoxicity against human HeLa cells after 72 hrs by alamar blue assay; in short: as §1
[3] = Cytotoxicity against human H266 cells after 72 hrs by alamar blue assay; conditions: H266, 72 h; in short: as §1
NCI-H1299 = assay: Cytotoxicity against human NCI-H1299 cells after 72 hrs by alamar blue assay; conditions: NCI-H1299, 72 h; in short: as §1
[4] = Cytotoxicity against human SKBR cells after 72 hrs by alamar blue assay; in short: as §1
LOX IMVI = assay: Cytotoxicity against human LOXIMVI cells after 72 hrs by alamar blue assay; in short: as §1

SMILES | IC50 (NCI-H460) [µM] | IC50 [1] [µM] | IC50 (M14) [µM] | IC50 (NCI-H157) [µM] | IC50 (Calu-1) [µM] | IC50 (A549) [µM] | IC50 (NCI-H1792) [µM] | IC50 [2] [µM] | IC50 (HOP-62) [µM] | IC50 (HeLa) [µM] | IC50 [3] [µM] | IC50 (NCI-H1299) [µM] | IC50 [4] [µM] | IC50 (LOX IMVI) [µM]
O=C(/C=C/c1ccc(OCCCCCCO[N+](=O)[O-])c(O)c1)OCCCCCCO[N+](=O)[O-] | > 50 | > 50 | > 50 | > 50 | > 50 | > 50 | > 50 | > 50 | > 50 | 1.35 | > 50 | > 50 | 39.7 | > 50
CCCCOC(=O)/C=C/c1ccc(O)c(OC)c1 | 19.4 | 15 | 18.1 | 9.03 | 17.2 | 8.23 | 15 | 22.9 | 14.9 | 10.3 | 18.3 | 8.23 | 13.2 | 19.3
COc1cc(/C=C/C(=O)OCCOc2no[n+]([O-])c2S(=O)(=O)c2ccccc2)ccc1O | > 50 | > 50 | > 50 | > 50 | > 50 | > 50 | > 50 | > 50 | > 50 | > 50 | > 50 | > 50 | > 50 | > 50
COC(=O)/C=C/c1ccc(O)c(OC)c1 | > 50 | > 50 | > 50 | > 50 | > 50 | > 50 | > 50 | > 50 | > 50 | 5.55 | > 50 | > 50 | > 50 | > 50
CCCCCOC(=O)/C=C/c1ccc(O)c(O)c1 | 1.91 | 6.8 | 7.48 | 2.28 | 8.57 | 5.75 | 6.35 | 7.73 | 5.11 | 2.02 | 7.24 | 4.69 | 2.96 | 3.38
CCCOC(=O)/C=C/c1ccc(O)c(OC)c1 | 25.2 | 18.5 | 28.1 | 15.2 | 48.9 | 15.6 | 34.1 | 35.9 | 22.4 | 5.62 | 20.4 | 40.3 | 24.5 | 15.2
CC(C)OC(=O)/C=C/c1ccc(O)c(O)c1 | 10.5 | > 50 | > 50 | 11 | > 50 | > 50 | > 50 | > 50 | > 50 | 9.65 | > 50 | 30.8 | 31.5 | > 50
O=C(/C=C/c1ccc(O)c(O)c1)OCc1c(-c2ccccc2)no[n+]1[O-] | 2.54 | 12.9 | 12.5 | > 50 | 7.68 | 2.71 | 3.78 | 9.17 | 6.12 | 1.23 | 14.2 | > 50 | 0.7 | 13.3
CCOC(=O)/C=C/c1ccc(O)c(O)c1 [ETHYL CAFFEATE] | 13.1 | 11.2 | 9.82 | 7.62 | 17.2 | 7.22 | 18.4 | 5.25 | 12.5 | 1.96 | > 50 | 4.93 | 4.16 | 6.21
COc1cc(/C=C/C(=O)OCCCO[N+](=O)[O-])ccc1O | 29 | 18.4 | 42.6 | 20.5 | > 50 | 13.2 | 28.5 | 39.4 | 19.4 | 6.7 | 44 | 28.3 | 17.2 | 29.5
CC(C)CCOC(=O)/C=C/c1ccc(O)c(O)c1 | 16.5 | 29.1 | 30.6 | 8.25 | 20.2 | 8.76 | 31.9 | 27.6 | 15.7 | 9.39 | 33.8 | 17.9 | 13.1 | 8.03
COc1cc(/C=C/C(=O)Oc2cccc(OCc3c(-c4ccccc4)no[n+]3[O-])c2)ccc1O | 11.6 | 44.6 | > 50 | 24.7 | > 50 | 0.72 | > 50 | > 50 | > 50 | > 50 | > 50 | > 50 | 14.2 | 49.4
COc1cc(/C=C/C(=O)OCCCCCO[N+](=O)[O-])ccc1O | 12.3 | 21.8 | 24.5 | 13.4 | 26.3 | 6.39 | 13 | 24.9 | 12.5 | 13.4 | 21.2 | 20.8 | 8.06 | > 50
COc1cc(/C=C/C(=O)OCc2cccc(OCc3c(-c4ccccc4)no[n+]3[O-])c2)ccc1O | 29.4 | > 50 | > 50 | > 50 | > 50 | > 50 | > 50 | > 50 | > 50 | 5.64 | > 50 | > 50 | 4.18 | > 50
COc1cc(/C=C/C(=O)OC(C)C)ccc1O | > 50 | > 50 | > 50 | > 50 | > 50 | > 50 | > 50 | > 50 | > 50 | 31.1 | > 50 | > 50 | > 50 | > 50
O=C(/C=C/c1ccc(O)c(O)c1)OCCCCO[N+](=O)[O-] | 3.52 | 17.5 | 19.9 | 5.19 | 21.7 | 22.6 | 15.4 | 16.7 | 10 | 2.25 | 23.3 | 3.14 | 4.55 | > 50
O=C(/C=C/c1ccc(OCCCCO[N+](=O)[O-])c(O)c1)OCCCCO[N+](=O)[O-] | > 50 | > 50 | > 50 | > 50 | > 50 | 0.41 | > 50 | > 50 | > 50 | 3.93 | > 50 | > 50 | 3.23 | > 50
